Data on six compounds can be found in ChEMBL document CHEMBL1129984, “Synthesis and pharmacological characterization of enantiomerically pure muscarinic agonists: difluoromuscarines” (J Med Chem, 1997).

For test [1], the species on record is Cavia porcellus. The experiment in a line: Dissociation constant was evaluated on guinea pig bladder at M3 muscarinic receptor. The procedure, abridged: (§1)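 Dissociation constants and relative efficacies derived from guinea pig tissue agonist responses by the Furchgott and Bursztyn method.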
The species named for test [2] is Cavia porcellus. The experiment in a line: Dissociation constant was evaluated on guinea pig heart (force) at M2 muscarinic receptor. Put shortly: as §1
The species entered for test [3] is Cavia porcellus. Nature of the test: Dissociation constant was evaluated on guinea pig heart (rate) at M2 muscarinic receptor. The procedure, abridged:
as §1

For test [4], the species on record is Cavia porcellus. Nature of the test: Dissociation constant was evaluated on guinea pig ileum at M3 muscarinic receptor. Put shortly: as §1
Test [5] concerns the target Muscarinic acetylcholine receptor M3 (Cavia porcellus) (UniProt Q8VH26). Nature of the test: Intrinsic adtivitiy was measured by the ratio between the maximum response and the maximum response of muscarine in guinea pig bladder at Muscarinic acetylcholine receptor M3. The format is functional. Put shortly:
(§2)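 Isolated guinea pig tissues in PSS. Responses are expressed as a percentage of the maximal response in the control curve. Potency is given as pD₂ (−log ED₅₀, the agonist concentration producing 50% of maximal contraction). […] Parallel tissues received only (±)-muscarine to check sensitivity. 6–10 observations, mean ± SEM.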

The target is the same in test [6]. Nature of the test: Intrinsic adtivitiy was measured by the ratio between the maximum response and the maximum response of muscarine in guinea pig ileum at Muscarinic acetylcholine receptor M3. The format is functional, tissue-based. Put shortly:
as §2

The target of test [7] is T1, Muscarinic acetylcholine receptor M2 (Rattus norvegicus) (UniProt P10980).
T1 sequence (whole entry): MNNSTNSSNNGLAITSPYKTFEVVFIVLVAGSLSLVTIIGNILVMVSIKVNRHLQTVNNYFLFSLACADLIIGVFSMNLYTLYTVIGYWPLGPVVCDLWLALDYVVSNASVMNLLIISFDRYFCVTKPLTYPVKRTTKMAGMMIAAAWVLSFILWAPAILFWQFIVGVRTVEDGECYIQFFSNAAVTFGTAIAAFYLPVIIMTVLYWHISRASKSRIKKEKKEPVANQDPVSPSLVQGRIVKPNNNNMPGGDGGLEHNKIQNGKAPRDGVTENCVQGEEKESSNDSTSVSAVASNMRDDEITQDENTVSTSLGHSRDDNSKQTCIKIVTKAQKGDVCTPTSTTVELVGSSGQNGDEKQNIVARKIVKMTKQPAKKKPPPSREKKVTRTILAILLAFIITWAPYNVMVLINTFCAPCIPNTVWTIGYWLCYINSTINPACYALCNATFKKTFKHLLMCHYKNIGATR
The experiment in a line: Muscarinic potency was evaluated at cardiac Muscarinic acetylcholine receptor M2 mediating Bradycardia in the pithed rat (Decrease in heart rate). The format is functional. The procedure, abridged: (§3)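 Pithed rats, artificially respired at 60 cycles/min, 1 mL/100 g, and equilibrated ≥30 min until heart rate was stable (basal 300 ± 8 beats/min). Agonists in 0.9% saline given iv at 0.1 mL/100 g, with full recovery between single doses. Heart rate measured from the carotid pressure pulse. ED₅₀ read graphically from dose–response curves. 5–9 observations, mean ± SEM.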

For test [8], the target named is Muscarinic acetylcholine receptor M3 (Cavia porcellus) (UniProt Q8VH26). The experiment in a line: Muscarinic potency was evaluated on guinea pig bladder at Muscarinic acetylcholine receptor M3 (expressed as -logED50). The format is functional. Put shortly:
as §2

Test [9] shares this target. Nature of the test: Muscarinic potency was evaluated on guinea pig ileum at Muscarinic acetylcholine receptor M3 (expressed as -logED50). The format is functional, tissue-based. The procedure, abridged: as §2
Test [10] has the same target. The experiment in a line: Relative efficacy was evaluated on guinea pig bladder at Muscarinic acetylcholine receptor M3. The format is functional. Put shortly:
as §1

For test [11] the target is unchanged. Nature of the test: Relative efficacy was evaluated on guinea pig ileum at Muscarinic acetylcholine receptor M3. The format is functional, tissue-based. Put shortly: as §1
Test [12] addresses T2, Muscarinic acetylcholine receptor M2 (Homo sapiens) (UniProt P08172).
T2 sequence (whole entry): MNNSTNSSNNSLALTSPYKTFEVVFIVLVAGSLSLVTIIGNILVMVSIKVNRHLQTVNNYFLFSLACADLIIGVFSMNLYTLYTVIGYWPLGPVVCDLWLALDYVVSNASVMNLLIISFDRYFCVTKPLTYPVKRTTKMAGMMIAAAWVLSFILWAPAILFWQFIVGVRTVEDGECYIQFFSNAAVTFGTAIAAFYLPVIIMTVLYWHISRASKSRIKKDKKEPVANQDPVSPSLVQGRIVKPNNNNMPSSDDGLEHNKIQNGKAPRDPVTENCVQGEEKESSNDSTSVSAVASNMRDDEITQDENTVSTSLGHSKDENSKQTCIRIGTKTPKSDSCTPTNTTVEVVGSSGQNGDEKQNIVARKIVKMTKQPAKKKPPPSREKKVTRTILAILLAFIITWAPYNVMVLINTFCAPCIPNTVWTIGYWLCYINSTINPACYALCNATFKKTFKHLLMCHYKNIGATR
The experiment in a line: Relative efficacy was evaluated on guinea pig heart (rate) at Muscarinic acetylcholine receptor M2. The format is functional. The conditions noted are these: Cavia porcellus; target entry is the homologue from another species. The procedure, abridged: as §1

For test [13], the target named is T2, Muscarinic acetylcholine receptor M2 (Homo sapiens). Nature of the test: Relative efficacy was evaluated on guinea pig heart (force) at Muscarinic acetylcholine receptor M2. To be noted: Cavia porcellus; target entry is the homologue from another species. The format is functional. Put shortly:
as §1

Test [14] concerns the target T3, Muscarinic acetylcholine receptor M1 (Rattus norvegicus) (UniProt P08482).
T3 sequence (whole entry): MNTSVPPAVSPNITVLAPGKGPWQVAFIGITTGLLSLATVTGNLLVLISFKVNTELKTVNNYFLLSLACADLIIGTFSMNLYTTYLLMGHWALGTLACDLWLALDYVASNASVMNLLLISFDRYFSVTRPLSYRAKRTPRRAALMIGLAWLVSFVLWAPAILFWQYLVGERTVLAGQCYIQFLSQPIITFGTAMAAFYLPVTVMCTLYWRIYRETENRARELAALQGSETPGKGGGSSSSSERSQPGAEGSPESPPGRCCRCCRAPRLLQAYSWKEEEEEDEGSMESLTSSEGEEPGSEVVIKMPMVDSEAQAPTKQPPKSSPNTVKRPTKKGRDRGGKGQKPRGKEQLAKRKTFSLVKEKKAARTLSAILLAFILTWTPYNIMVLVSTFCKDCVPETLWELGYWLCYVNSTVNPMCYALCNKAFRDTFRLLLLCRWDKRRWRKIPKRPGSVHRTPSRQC
The experiment in a line: Muscarinic potency was evaluated at ganglionic Muscarinic acetylcholine receptor M1 mediating Tachycardia in the pithed rat (Increase in heart rate). The procedure, abridged: as §3

The subject of test [15] is Muscarinic acetylcholine receptor M2 (Cavia porcellus). Nature of the test: Muscarinic potency was evaluated on guinea pig heart (rate) at Muscarinic acetylcholine receptor M2.
Test [16] has the same test system. Nature of the test: Muscarinic potency was evaluated on guinea pig heart (force) at Muscarinic acetylcholine receptor M2 (expressed as -logED50).
The test system is the same in test [17]. The experiment in a line: Intrinsic activity was measured as the ratio between the maximum response and the maximum response of muscarine in guinea pig heart at Muscarinic acetylcholine receptor M2.

Chain of Muscarinic acetylcholine receptor M3 (Cavia porcellus) (Q8VH26 1-587): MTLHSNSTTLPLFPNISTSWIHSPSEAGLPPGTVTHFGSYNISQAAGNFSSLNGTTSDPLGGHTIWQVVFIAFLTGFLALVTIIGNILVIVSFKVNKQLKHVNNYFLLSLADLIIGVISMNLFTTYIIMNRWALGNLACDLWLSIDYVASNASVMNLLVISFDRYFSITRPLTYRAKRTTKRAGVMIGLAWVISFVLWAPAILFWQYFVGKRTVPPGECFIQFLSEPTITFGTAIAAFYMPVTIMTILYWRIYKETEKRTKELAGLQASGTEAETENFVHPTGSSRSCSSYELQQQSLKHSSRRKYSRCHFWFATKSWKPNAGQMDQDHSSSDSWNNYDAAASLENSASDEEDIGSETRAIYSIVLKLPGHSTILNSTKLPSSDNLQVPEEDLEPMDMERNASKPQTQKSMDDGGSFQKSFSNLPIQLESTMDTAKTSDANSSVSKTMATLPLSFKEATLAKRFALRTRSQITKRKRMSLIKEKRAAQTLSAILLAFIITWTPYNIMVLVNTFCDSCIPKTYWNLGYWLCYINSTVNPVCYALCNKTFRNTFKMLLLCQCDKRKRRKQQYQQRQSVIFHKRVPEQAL

A word on the ED50: it is the dose that gives a 50% effect, or the effect in half of the subjects. In the case of `C[C@@H]1O[C@H](C[N+](C)(C)C)CC1(F)F`, the “-Log Kd” value in the test filed under Cavia porcellus [1] is listed as 4.4; in the test listed under Cavia porcellus [2], 4.37; in the test filed under Cavia porcellus [3] it was 3.39; in the test listed under Cavia porcellus [4] it was 4.7. The Intrinsic activity in test [5] came to 0.83; in test [6], 0.99; in test [17], 1. Further, the ED50 in test [7] is 0.14 mg/kg; in [14], 0.05 mg/kg. Further, the values for the pD2 in test [8], in [9] and in test [16] were 5.23, 5.8 and 6.56, respectively. In addition, the Relative efficacy in [10] was 0.6; in [11], 0.9; in [12], 23; in test [13], 1.6. In test [15], this compound registered a -Log ED50 of 6.58.
On to `C[C@@H]1O[C@H](C[N+](C)(C)C)C[C@H]1F`, for which the “-Log Kd” value in the test filed under Cavia porcellus [1] is reported as 4.39; in the test listed under Cavia porcellus [2], 4.67; in the test filed under Cavia porcellus [3], 5.77; in the test filed under Cavia porcellus [4] it was 5.72. The Intrinsic activity in [5] stood at 0.88; in test [6], 0.95; in test [17] it was 0.98. Besides, the results for the ED50 in [7] and in test [14] were 0.0235 mg/kg and 0.0045 mg/kg, respectively. Also, the pD2 came out at 5.66 in [8], 7.36 in test [9] and 6.73 in [16]. Also, the Relative efficacy in test [10] is 1.5; in test [11] it was 3; in test [12] it was 0.2; in [13], 1.2. The -Log ED50 in [15] stood at 6.87.
In the case of `C[C@H]1O[C@@H](C[N+](C)(C)C)CC1(F)F`, the “-Log Kd” value is given as 3.71 in the test listed under Cavia porcellus [1], 3.64 in the test listed under Cavia porcellus [2], 3.48 in the test filed under Cavia porcellus [3] and 4.47 in the test filed under Cavia porcellus [4]. For the same compound, the values for the Intrinsic activity in test [5], in test [6] and in [17] were 0.95, 0.98 and 0.97, respectively. Besides, the values for the ED50 in test [7] and in test [14] were 0.274 mg/kg and 0.1 mg/kg, respectively. Further, the pD2 in test [8] amounted to 3.82; in test [9], 5.53; in test [16], 5.76. In addition, the Relative efficacy amounted to 0.2 in test [10], 0.8 in [11], 10 in test [12] and 1.3 in test [13]. Besides, the -Log ED50 in test [15] worked out at 6.31.
`C[C@H]1O[C@H](C[N+](C)(C)C)CC1(F)F`: the figures for the Intrinsic activity in [5], in test [6] and in [17] were 0.67, 0.99 and 0.98, respectively. The pD2 in [8] was determined as 3.95; in [9], 4.85; in test [16], 5.77.
As for `C[C@@H]1O[C@@H](C[N+](C)(C)C)CC1(F)F`, the Intrinsic activity came to 1 in test [5], 0.97 in test [6] and 1 in test [17]. The pD2 in test [8] came out at 4.16; in test [9] it was 5.33; in test [16] it was 6.28.
For `C[C@@H]1O[C@H](C[N+](C)(C)C)C[C@H]1O` (racemic) [MUSCARINE], the “-Log Kd” value was 4.62 in the test listed under Cavia porcellus [1] and 5.95 in the test filed under Cavia porcellus [4]. In addition, in [6], the Intrinsic activity came to 1. Moreover, the figures for the pD2 in test [8] and in test [9] were 5.69 and 7.1, respectively.
